Shown are actives, neighbours in structure and some others; about 0.62% of the full set was active somewhere.
PMI act: phosphomannose isomerase (human) activation | P34949 | purified human PMI, coupled resazurin fluorescence, 20 min; stronger effect = higher value; 1 = vehicle control, 0 substrate-free wells | activation factor at 20 µM | actives 0.005% (n = 190,000);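 active = activation factor of 2 or more at 20 µM, relative to plate controls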
TNAP inh hi DEA: inhibitors of human TNAP at high phosphate acceptor concentration; P05186; AID 1135; inhibition, % at 20 µM; purified TNAP, CDP-star luminescence, 1 M DEA; actives 0.03% (n = 200,000);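 active = over 50% inhibition of tissue-nonspecific alkaline phosphatase at 20 µM in the single-dose screen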;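 also: plate controls were DMSO wells for no effect and EDTA-quenched wells as full inhibition for full effect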
Target sequence (P05186 whole entry, looked up): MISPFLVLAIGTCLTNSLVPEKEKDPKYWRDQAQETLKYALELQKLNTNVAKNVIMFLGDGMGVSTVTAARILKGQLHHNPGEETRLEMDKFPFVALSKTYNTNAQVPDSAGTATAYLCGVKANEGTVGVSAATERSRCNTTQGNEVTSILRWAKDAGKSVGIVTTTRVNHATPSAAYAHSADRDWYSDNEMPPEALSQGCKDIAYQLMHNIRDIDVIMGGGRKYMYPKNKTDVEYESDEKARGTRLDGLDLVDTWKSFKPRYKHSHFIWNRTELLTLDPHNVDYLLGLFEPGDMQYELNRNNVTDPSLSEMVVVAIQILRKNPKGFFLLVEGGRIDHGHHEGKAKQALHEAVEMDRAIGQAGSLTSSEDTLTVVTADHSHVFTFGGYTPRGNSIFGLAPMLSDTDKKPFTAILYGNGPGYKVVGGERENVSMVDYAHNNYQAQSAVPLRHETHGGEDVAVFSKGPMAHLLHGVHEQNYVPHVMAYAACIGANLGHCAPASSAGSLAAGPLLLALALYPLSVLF
PMI act hi M6P: increases human PMI activity with near-saturating mannose 6-phosphate. coupled PMI enzyme assay, resazurin fluorescence, 20 min; stronger effect = higher value; 1 = untreated enzyme, 0 = substrate-free blank. actives 0.34% (n = 190,000). P34949. activation factor at 20 µM;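 active = activation factor of 2 or more at 20 µM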
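Material: human phosphomannose isomerase with PGI, G6PDH, diaphorase coupling enzymes / Reagent: Man-6-P substrate 1.0 mM / Dosing: single compound dose of 20 µM, 1% DMSO final / Incubation: enzyme reaction with compound 20 min at room temperature / Signal: resorufin fluorescence (Ex 544/Em 590 nm) from resazurin via diaphorase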
TNAP inh no acc: inhibitors of human TNAP without phosphate acceptor; purified TNAP, CDP-star luminescence, 30 min; inhibition, % at 20 µM; actives 0.26% (n = 200,000); AID 1012;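 active = tissue-nonspecific alkaline phosphatase inhibition above about 50% at 20 µM in the single-dose screen, limit read from the data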;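 also: 0% = DMSO negative control and 100% = EDTA positive control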
TNAP act hiacc: TNAP (human) activation, high acceptor; P05186; 200,000 tested, under 10 active; purified TNAP, CDP-star luminescence, 1 M DEA, 30 min; stronger effect = higher value; 0 = EDTA background, 1 = DMSO-only activity; activation factor at 20 µM;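 active = activation factor at least 2 at 20 µM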
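Test system – human TNAP · Doses – 20 µM single point · Incubation – 30 min, room temperature · Signal – luminescent substrate turnover signal · Read-out basis – activation factor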
* marks the source's active call; other numbers are inactive results.

O=C(Nc1ccccc1N1CCCC1)c1cccnc1 was read as PMI act 1.6, TNAP inh hi DEA -0.5, PMI act hi M6P 2.1*, TNAP inh no acc -8.1 and TNAP act hiacc 1.
`O=[N+]([O-])c1ccccc1NC(=S)N/N=C/c1ccc(O)c(O)c1` gave PMI act 0.5, TNAP inh hi DEA 20.5, PMI act hi M6P 1, TNAP inh no acc 84.9* and TNAP act hiacc 0.8.
C/C(O)=C(/C=Nc1ccccc1)C(=O)Nc1ccccc1 was read as PMI act 1.1, TNAP inh hi DEA -2.8, PMI act hi M6P 1, TNAP inh no acc -9.1 and TNAP act hiacc 1.
`CCOc1ccc(-c2cc(C(=O)OC)[nH]n2)cc1` gave PMI act 0.9, TNAP inh hi DEA -6.2, PMI act hi M6P 0.8, TNAP inh no acc 85.3* and TNAP act hiacc 1.1.
`COc1cc(C2C3=C(CCCC3=O)Nc3[nH]n(-c4ccccc4)c(=O)c32)cc(OC)c1OC` (configuration not stated) gave PMI act 1.5, TNAP inh hi DEA 4.4, PMI act hi M6P 1.5, TNAP inh no acc -9.0 and TNAP act hiacc 1.
CCCN1C(=O)/C(=C\C=C2\N(CC)c3ccccc3C2(C)C)SC1=S was read as PMI act 0.8, TNAP inh hi DEA 41.5, PMI act hi M6P 0.8, TNAP inh no acc 42.1 and TNAP act hiacc 0.6.
For O=C1CCCC2=C1C(c1cccc(O)c1)c1c(ccc3ncccc13)N2 (configuration not stated) the results were PMI act 0.9, TNAP inh hi DEA -3.5, PMI act hi M6P 0.6, TNAP inh no acc -10.0 and TNAP act hiacc 1.
Screening Cc1[nH][nH]c(=O)c1C(c1cc([N+](=O)[O-])ccc1O)c1c(C)[nH][nH]c1=O returned PMI act 0.9, TNAP inh hi DEA 77.4*, PMI act hi M6P 0.7, TNAP inh no acc 79.3* and TNAP act hiacc 0.2.
Nc1cc(S(=O)(=O)N2CCCCC2)ccc1Oc1ccccc1 was read as PMI act 0.8, TNAP inh hi DEA -3.4, PMI act hi M6P 0.8, TNAP inh no acc -8.4 and TNAP act hiacc 1.
`COc1cc(C2C3=C(CCCC3=O)Nc3[nH]n(-c4ccccc4)c(=O)c32)ccc1OC(C)=O` (configuration not stated) gave PMI act 1.6, TNAP inh hi DEA -0.2, PMI act hi M6P 2*, TNAP inh no acc -2.5 and TNAP act hiacc 1.
CCCc1cc(=O)n2[nH]c(CCc3ccccc3)nc2n1 was read as PMI act 1, TNAP inh hi DEA -4.9, PMI act hi M6P 1, TNAP inh no acc 3.6 and TNAP act hiacc 1.
Screening CC(=O)N1CCC2(CC1)NC(=O)N(c1ccccc1)N2 returned PMI act 1.6, TNAP inh hi DEA 3.0, PMI act hi M6P 2.4*, TNAP inh no acc -3.7 and TNAP act hiacc 1.
Screening O=C1NC2(CCCCC2)NN1c1ccccc1 returned PMI act 0.9, TNAP inh hi DEA -0.8, PMI act hi M6P 1, TNAP inh no acc -5.1 and TNAP act hiacc 1.
For N/C(COc1ncn(-c2ccccc2)n1)=N\S(=O)(=O)c1ccc(Cl)cc1Cl the results were PMI act 0.9, TNAP inh hi DEA 47.8, PMI act hi M6P 0.9, TNAP inh no acc 63.2* and TNAP act hiacc 0.5.
`CCCCCCC1(C)NC(=S)N(c2ccccc2)N1` (configuration not stated) gave PMI act 1.9, TNAP inh hi DEA 2.2, PMI act hi M6P 3*, TNAP inh no acc -6.2 and TNAP act hiacc 1.
`CSc1nc2oc3c(c2c2nncn12)CC(C)(C)SC3` gave PMI act 1.4, TNAP inh hi DEA -5.1, PMI act hi M6P 2.6*, TNAP inh no acc -15.1 and TNAP act hiacc 1.1.
`O=C1CSC(c2ccccc2F)N1c1ccccc1` (configuration not stated) gave PMI act 1, TNAP inh hi DEA 0.0, PMI act hi M6P 1, TNAP inh no acc -10.0 and TNAP act hiacc 1.
Screening CCOC(=O)c1sc2nc3c(cc2c1N)COC(C)(CC)C3 (configuration not stated) returned PMI act 1, TNAP inh hi DEA -7.3, PMI act hi M6P 1, TNAP inh no acc -15.4 and TNAP act hiacc 1.1.
`CC(C)(C)NC(=O)C(c1cccs1)N(C(=O)c1csnn1)c1ccccc1F` (configuration not stated) gave PMI act 0.9, TNAP inh hi DEA -4.5, PMI act hi M6P 0.9, TNAP inh no acc -7.4 and TNAP act hiacc 1.
Screening O=C(c1n[nH]c2c1CCCC2)n1ccnc1 returned PMI act 0.8, TNAP inh hi DEA -1.8, PMI act hi M6P 1, TNAP inh no acc 69.6* and TNAP act hiacc 1.
`Cc1nn(-c2ccccc2)c(C)c1/C=N/NC(=O)c1cc(-c2ccccc2)n[nH]1` gave PMI act 0.9, TNAP inh hi DEA 21.5, PMI act hi M6P 0.9, TNAP inh no acc 97.7* and TNAP act hiacc 0.8.
For CNC[C@H](O)c1cccc(O)c1 the results were PMI act 1, TNAP inh hi DEA 2.7, PMI act hi M6P 1, TNAP inh no acc -5.6 and TNAP act hiacc 1.
`O=C(NCC1CCCO1)c1cc([N+](=O)[O-])ccc1Cl` (configuration not stated) gave PMI act 1.1, TNAP inh hi DEA -3.8, PMI act hi M6P 1, TNAP inh no acc -10.9 and TNAP act hiacc 1.
For CC(=O)NNc1nc(-c2ccccc2)cs1 the results were PMI act 1.7, TNAP inh hi DEA 4.3, PMI act hi M6P 2.4*, TNAP inh no acc -4.2 and TNAP act hiacc 1.
For Cc1cc(NC(=O)COC(=O)c2cccc(O)c2)no1 the results were PMI act 1, TNAP inh hi DEA -1.0, PMI act hi M6P 1, TNAP inh no acc 51.6* and TNAP act hiacc 1.
`COc1cc(/C=N/N=C2/C(=O)Nc3ccccc32)cc(OC)c1O` gave PMI act 0.8, TNAP inh hi DEA 56.0*, PMI act hi M6P 0.6, TNAP inh no acc 49.4 and TNAP act hiacc 0.4.
For Cc1c(NC(=S)N/N=C\c2ccccc2O)c(=O)n(-c2ccccc2)n1C the results were PMI act 1.1, TNAP inh hi DEA 4.6, PMI act hi M6P 1.3, TNAP inh no acc -158.6 and TNAP act hiacc 1.
Screening CCOC(=O)C(=NCCCN1CCOCC1)NNc1cccc(C(F)(F)F)c1 returned PMI act 1.7, TNAP inh hi DEA 2.0, PMI act hi M6P 2.1*, TNAP inh no acc -9.5 and TNAP act hiacc 1.
For COC(=O)N/N=C(\C)c1ccc(-n2ccnc2)cc1 the results were PMI act 1.1, TNAP inh hi DEA -7.0, PMI act hi M6P 1, TNAP inh no acc -1.8 and TNAP act hiacc 1.1.

Bioassay records (PubChem)
